# NR2E3 ag-1 = activates human photoreceptor nuclear receptor NR2E3. Q9Y5X4. GST-NR2E3/biotin-RetCOR TR-FRET, 1536-well. inhibition of corepressor binding, % at 4.78 µM. hit rate 0.12% among 320,000. AID 2300;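 active = percent inhibition above the cutoff of mean plus 3 SD of all tested compounds, set per screening campaign, cut at about 20% in these data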;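 also: 0% = DMSO wells and 100% = biotin wells as full block of FRET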
# Target sequence (Q9Y5X4 whole entry, looked up): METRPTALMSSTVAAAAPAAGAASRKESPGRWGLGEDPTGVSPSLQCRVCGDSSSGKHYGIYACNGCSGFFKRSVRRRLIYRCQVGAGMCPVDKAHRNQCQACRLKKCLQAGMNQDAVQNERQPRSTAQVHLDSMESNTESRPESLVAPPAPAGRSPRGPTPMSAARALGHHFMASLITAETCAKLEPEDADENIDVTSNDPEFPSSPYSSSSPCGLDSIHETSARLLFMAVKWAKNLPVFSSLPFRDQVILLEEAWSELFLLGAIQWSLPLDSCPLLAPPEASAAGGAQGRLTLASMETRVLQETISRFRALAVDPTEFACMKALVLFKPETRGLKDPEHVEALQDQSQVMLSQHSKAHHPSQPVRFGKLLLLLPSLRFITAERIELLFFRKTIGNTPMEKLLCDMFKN
#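 System: GST-tagged NR2E3 plus biotinylated RetCOR corepressor; Buffer or medium: pH 7.5 Tris-based buffer; Probe or stimulus: RetCOR corepressor, biotinylated, 7 nM; Doses: compound at 4.8 µM, single dose; Schedule: 5 h incubation at 4 °C; Technique: time-resolved FRET; Evaluation: percent inhibition of TR-FRET ratio; Replication: one well per compound, singlicate testing.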
# NR2E3 ag-2 = activates human NR2E3 receptor. Q9Y5X4. CHO-S Gal4-NCOR/VP16-NR2E3 two-hybrid, luciferase. inhibition of corepressor binding, % at 3.98 µM. hit rate 0.35% among 360,000;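 active = inhibition above the mean of all tested compounds plus 3 SD, cut at about 70% in these data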;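 also: 0% = DMSO with NR2E3 transfected cells and 100% = cells lacking NR2E3 construct; higher means lower luciferase signal from less NR2E3 corepressor binding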
# Jurkat NFkB inh = lowers PMA/ionomycin-induced NF-kB signal in Jurkat cells. hit rate 0.53% among 330,000. AID 435003. PMA/ionomycin-induced NF-kB luciferase reporter, luminescence. inhibition, % at 4 µM; in the data active = inhibition above about 50%
# GalR3 antagonist = human GalR3 antagonism; HEK293 GalR3-CNG cAMP membrane potential fluorescence; galR3 body fused to GalR1 C-terminus; inhibition, % at 3 µM; hit rate 0.44% among 360,000; AID 651719;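 active = inhibition above the screen-wide average plus 3 SD, cut at about 13% in these data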;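 also: forskolin and galanin both at EC90 stimulate the cells; cAMP rise reported by CNG channel membrane potential dye signal; 0% = forskolin plus galanin with DMSO and 100% = forskolin alone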
# Target sequence (O60755 1-299 limits assumed): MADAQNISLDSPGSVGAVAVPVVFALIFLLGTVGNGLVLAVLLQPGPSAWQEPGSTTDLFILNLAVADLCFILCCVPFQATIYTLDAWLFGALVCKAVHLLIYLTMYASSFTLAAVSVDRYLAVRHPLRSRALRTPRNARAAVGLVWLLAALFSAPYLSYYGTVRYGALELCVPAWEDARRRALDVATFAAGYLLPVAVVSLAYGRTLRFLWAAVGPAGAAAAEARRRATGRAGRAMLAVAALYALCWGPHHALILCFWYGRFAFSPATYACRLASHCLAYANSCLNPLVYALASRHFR
# Gli-Sufu block = antagonists of Gli-Sufu signaling. Sufu-KO-LIGHT fibroblasts, Gli luciferase reporter luminescence. inhibition, % at 5 µM. hit rate 0.74% among 340,000. AID 588413;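 active = inhibition above about 55%, limit read from the data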;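 also: 0% = DMSO-treated cells and 100% = wells with medium but no cells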
# 697 NFkB inh = lowers PMA/ionomycin-induced NF-kB signal in 697 B cells; AID 435022; hit rate 0.33% among 330,000; 697 B-cell NF-kB luciferase reporter, 16 h; inhibition, % at 4 µM; in the data active = inhibition above about 35%
# Jurkat NFkB conf = lowers PMA/ionomycin-induced NF-kB signal in Jurkat cells; shares compounds with Jurkat NFkB inh; Jurkat NF-kB luciferase, 16 h; inhibition, % at 4 µM; hit rate 27% among 2,700; AID 435020;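 active = inhibition reaching about 45% at 4 µM in either replicate, limit read from the data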;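 also: plate controls were PMA/ionomycin stimulated DMSO wells for no effect and unstimulated DMSO wells for full effect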
# 697 NFkB conf = inhibitors of the PMA/ionomycin-induced NF-kB reporter in 697 B cells, retest. shares compounds with 697 NFkB inh. 697 B-cell NF-kB luciferase, 16 h. inhibition, % at 4 µM. hit rate 35% among 2,000. AID 449746; in the data active = inhibition mostly above about 28%, no sharp cut-off; inactive = mostly below about 22%
# Gli antag conf = Gli-SUFU antagonism confirmation, single concentration | shares compounds with Gli-Sufu block | Sufu-KO-LIGHT cells, Gli luciferase reporter, luminescence | inhibition, % at 5 µM | hit rate 40% among 2,500 | AID 602428;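 active = mean inhibition at 5 µM reaching about 45%, limit read from the data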;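 also: plate controls were DMSO-treated cells for no effect and wells lacking cells for full effect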
# Gli cytotox = cytotoxic in Gli-SUFU antagonist counter-screen; shares compounds with Gli-Sufu block; Sufu-KO-LIGHT cells cytotoxicity, ATP luminescence; cytotoxicity, % at 5 µM; hit rate 32% among 2,500; AID 651994;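 active = mean cytotoxicity at 5 µM above about 25%, limit read from the data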;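 also: cells exposed to compound overnight for roughly 16 to 18 hours; plate controls were DMSO wells with cells for no effect and medium without cells for full effect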
# Wnt3a cs = counter-screen for Gli-SUFU antagonists: Wnt3a reporter inhibition; Wnt-LIGHT cells, Wnt3a-driven luciferase reporter, luminescence; shares compounds with Gli-Sufu block; hit rate 20% among 2,500; AID 651995; inhibition, % at 6.25 µM;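 active = mean inhibition above about 25%, limit read from the data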
# NR2E3 ag conf = confirmation of human NR2E3 agonists; shares compounds with NR2E3 ag-2; CHO-S mammalian two-hybrid NR2E3-NCOR, luciferase luminescence; inhibition, % at 3.98 µM; hit rate 51% among 2,300; AID 624378;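 active = average inhibition above a cutoff equal to the mean inhibition of all tested compounds plus one SD, cut at about 70% in these data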;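 also: 0% = DMSO in NR2E3 cells and 100% = DMSO in cells lacking NR2E3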
# VP16 counter = GAL4-VP16 reporter inhibition in NR2E3 agonist counterscreen; CHO-S GAL4-VP16 luciferase reporter, luminescence; inhibition, % at 3.98 µM; shares compounds with NR2E3 ag-2; hit rate 29% among 2,300; AID 624379;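 active = mean inhibition above a cutoff equal to the average over all tested compounds plus one standard deviation, cut at about 70% in these data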;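 also: luciferase from a UAS reporter driven by GAL4-VP16 transactivation; 0% = DMSO with VP16-transfected cells and 100% = DMSO with cells lacking VP16; higher means less reporter light so more repression of VP16 activity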
# Starred values were filed as active, the others as inactive; . = no result shown. The list is not random: actives were taken first. Their share in the collection is about 1.8%.
SMILES,NR2E3 ag-1,NR2E3 ag-2,Jurkat NFkB inh,GalR3 antagonist,Gli-Sufu block,697 NFkB inh,Jurkat NFkB conf,NR2E3 ag conf,VP16 counter,others
Cc1ccc(-n2[nH]c(=O)c(-c3ccccn3)c2C)cc1,-1,-94,58*,-1,16,-25,26,.,.,
CNC[C@H](O)c1cccc(O)c1,0,1,-14,.,-13,20,.,.,.,
CCN(CC)c1ccc(/C=C/c2ccc3ccc(OC)cc3[n+]2CC)cc1,-6,64,93*,-10,84*,30,70*,98*,77*,
CC(C)OC(=O)N(C)C[C@H]1OCc2cn(nn2)CCCC(=O)N([C@@H](C)CO)C[C@@H]1C,.,.,.,-3,.,.,.,.,.,
Cc1nn(C)c(C)c1CN(Cc1nc(CCC(C)C)no1)C(C)C,1,86*,53*,92*,79*,9,51*,99*,87*,Gli antag conf=73*;Gli cytotox=26*;Wnt3a cs=51*
COc1ccc(CCNc2ncnc3c2oc2ccccc23)cc1OC,1,90*,62*,-1,73*,47*,57*,97*,86*,697 NFkB conf=54*;Gli antag conf=75*;Gli cytotox=28*;Wnt3a cs=31*
Nc1nc(Nc2ccc(Cl)cc2)nc2ccccc12,0,-95,-181,-6,-108,-440,-100,.,.,697 NFkB conf=-367
N#C/C(=N\Nc1ccc(Cl)cc1)C(=N)N1CCCCCC1,2,-129,-215,8,-54,-209,-92,.,.,
CCOCC(=O)Nc1c(C(=O)Nc2ccc3c(c2)OCCO3)oc2ccccc12,3,-3,-193,-1,-139,-117,-92,.,.,
Cn1nc(CC(=O)Nc2ccc(N3CCN(C(=O)OC(C)(C)C)CC3)cc2)c2ccccc2c1=O,-3,76*,55*,4,66*,46*,53*,90*,79*,697 NFkB conf=1;Gli antag conf=78*;Gli cytotox=39*;Wnt3a cs=37*
Cc1nc(NCc2ccco2)c2c(C)c(C)sc2n1,5,97*,70*,-8,14,-281,58*,95*,68,697 NFkB conf=-43
O=C(c1ccccc1)c1nn(-c2ccc(Cl)cc2)c(=O)cc1C(F)(F)F,8,108*,98*,2,12,-131,80*,93*,67,
COc1ccc(C(=O)Nc2nnc(Cc3cccs3)s2)cc1OC,12,63,12,0,-8,36*,.,62,23,697 NFkB conf=37*
Cc1ccc2c(c1)nnn2C1CCN(S(=O)(=O)c2ccc(C(=O)O)cc2)CC1,0,-20,-3,-1,-1,10,.,.,.,
CCOc1ccc2oc(C(=O)O)c(C)c2c1,3,-10,13,-9,-3,25,.,.,.,
CCCCCCCOc1ccc(OC(=O)c2ccncc2)cc1,4,9,80*,-9,74*,-92,55*,.,.,Gli antag conf=63*;Gli cytotox=20;Wnt3a cs=10
Cc1cc(C(=O)COC(=O)c2ccccc2O)c(C)n1CC1CCCO1 (configuration not stated),0,95*,74*,-8,58*,52*,86*,89*,80*,697 NFkB conf=43*
OC(c1cc(-c2ccc(C(F)(F)F)cc2)nc(C(F)(F)F)c1)C1CCCCN1 (configuration not stated),-1,92*,52*,-13,-26,-22,18,59,48,
COCCn1c(C)cc(C2=NNC(=Nc3ccccc3F)SC2)c1C,0,88*,69*,-5,34,-27,88*,57,40,
Cc1nn(-c2ccccc2)c(Cl)c1/C=N/Nc1nc2ccccc2[nH]1,1,-148,-227,-8,-128,-371,-93,.,.,697 NFkB conf=-268
COc1ccc(NC(=O)/C(Cl)=C(/Cl)S(=O)Cc2ccc(Cl)cc2)cn1 (configuration not stated),.,87*,101*,35*,46,-185,99*,99*,34,
O=C(Nc1ccc(Br)cc1)c1ccc2c(c1)OCO2,5,-160,-151,-11,-102,-238,-123,.,.,
O=C(c1ccc(Cl)cc1)c1cc([N+](=O)[O-])ccc1N1CCOCC1,-3,-8,70*,6,53,8,41,.,.,Gli antag conf=51*;Gli cytotox=47*;Wnt3a cs=-41
Cc1cccc(/C=C2\CCC(=C3SCCCS3)C2=O)c1,0,-47,-119,-1,-60,-319,.,.,.,697 NFkB conf=-358
N#C/C(=N\Nc1ccccc1[N+](=O)[O-])C(=N)N1CCCCC1,-1,-159,-184,-2,-104,-119,-75,.,.,
SMILES,NR2E3 ag-1,NR2E3 ag-2,Jurkat NFkB inh,GalR3 antagonist,Gli-Sufu block,697 NFkB inh,Jurkat NFkB conf,NR2E3 ag conf,VP16 counter,others
Cc1ccc(NC(=O)CSCC(=O)OCc2cc(=O)oc3cc(O)ccc23)c(C)c1,-1,3,-1,2,-8,6,.,.,.,
CCN(CC)c1ccc(-c2nn3c(-c4ccccc4OC)nnc3s2)cc1,1,57,79*,.,39,-119,64*,-38,8,
CSc1nnc(NC(=O)c2nc(S(=O)(=O)Cc3cccc(C)c3)ncc2Cl)s1,7,49,-1,-8,16,-107,.,47,10,
Cc1nc2ccccc2c2c1CC(C(C)(Cl)Br)O2 (configuration not stated),-2,62,56*,8,55*,-45,56*,78*,68,Gli antag conf=58*;Gli cytotox=22;Wnt3a cs=7
CC(C)c1ccc(-n2nc3ccc(N)cc3n2)cc1,3,-99,-169,-2,-92,-95,-41,.,.,
Cc1ccnc2c1ccc1cccnc12,.,74*,69*,-4,92*,-14,64*,17,-11,
COc1ccc(CCn2c(NN)nc3c2c(=O)[nH]c(=O)n3C)cc1,-5,-21,24,-6,1,-1,.,.,.,
O=C(Nc1ccccc1)c1ccc2ccccc2n1,2,-166,-168,-4,-75,-22,-92,.,.,

# Screening results from PubChem.
